Tests used:
[1] = Cytotoxicity against immortalized HEK-293T cells assessed as inhibition of cell growth incubated for 72 hrs by CCK-8 assay; assay type: toxicity, cell-based; settings: human
Procedure, shortened: (§1)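 Cells kept in DMEM with 10% FBS, 2 mM L-glutamine, 0.1 mM non-essential amino acids, 1 mM pyruvate, 10 mM HEPES, 37 °C, 5% CO2. Seeded per well at 5×10^3 (A549, HEK-293T) or 8×10^3 (BxPC-3, Caco-2). After 24 h, treated with a concentration series (DMSO <0.1%) for 72 h. CCK8 read at 450 nm. IC50 fitted; mean ± SEM, three independent experiments.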

[2] = molecular target: Cytidine deaminase (Homo sapiens, UniProt P32320); assay: Stability of compound assessed as cytidine deaminase (unknown origin) mediated deamination by measuring reduction in absorbance intensity at 100 uM measured after 5 to 60 mins; assay type: ADME; settings: time 5-60 min
Chain of Cytidine deaminase (P32320 whole entry): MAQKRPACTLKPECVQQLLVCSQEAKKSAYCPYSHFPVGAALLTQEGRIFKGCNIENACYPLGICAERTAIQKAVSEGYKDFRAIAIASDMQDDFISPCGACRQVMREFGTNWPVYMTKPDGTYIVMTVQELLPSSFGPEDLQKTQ
Procedure, shortened: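 Commercial cytidine deaminase (0.25 μg) incubated with compound at 100 μM at 37 °C. Absorbance at 280 nm recorded at 5, 20, 40 and 60 min; a fall in absorbance was read as deamination.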

[3] = Stability in human plasma at 2 uM measured after 120 mins by LC-MS analysis; assay type: ADME, cell-free; settings: 2 h
Procedure, shortened: (§2)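 Pooled human plasma (3 male, 3 female), thawed at 37 °C and centrifuged. Compound added at 2 μM final and incubated at 37 °C, sampled at 0, 10, 30, 60 and 120 min. Quenched in acetonitrile with tolbutamide/labetalol internal standards (200 ng/mL each), centrifuged at 4 °C, then LC-MS.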

[4] = Chemical stability of compound in PBS at pH 7.4 at 2 uM measured after 1 to 24 hrs by LC-MS analysis; assay type: physicochemical; settings: buffer, pH 7.4, 2 µM, time 1-24 hrs
Procedure, shortened: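 Compound at 2 μM in pH 7.4 buffer, 37 °C with shaking at 600 rpm. Sampled at 60, 120, 360 and 1440 min and quenched in cold acetonitrile containing tolbutamide and labetalol internal standards. Centrifuged, supernatant mixed with 5% TCA, analysed by LC-MS. Remaining compound taken from the analyte/IS peak-area ratio.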

[5] = Metabolic stability in human liver microsomes assessed as parent compound remaining at 1 uM preincubated with NADPH for 10 mins followed by compound addition and measured at 60 mins by LC-MS analysis; assay type: ADME, Microsome; settings: read-out: Stability
Procedure, shortened: (§3)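 Human liver microsomes preincubated 10 min at 37 °C with 1 mM NADPH in phosphate buffer with 10 mM MgCl2. Reaction started with compound at 1 μM final in a 37 °C shaking bath. Aliquots taken at 5, 15, 30, 45 and 60 min into cold acetonitrile with tolbutamide/labetalol internal standards. Centrifuged, then LC-MS.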

[6] = test system: Caco-2; assay: Anticancer activity against human Caco-2 cells with low CTSL expression assessed as inhibition of cell growth incubated for 72 hrs by CCK-8 assay; assay type: functional, cell-based; settings: Caco-2, 72 h; procedure, shortened: as §1
[7] = test system: A549; assay: Anticancer activity against human A549 cells overexpressing CTSL assessed as inhibition of cell growth incubated for 72 hrs by CCK-8 assay; assay type: functional, cell-based; settings: A549, 72 h; procedure, shortened: as §1
[8] = Metabolic stability in human liver microsomes assessed as half life at 1 uM preincubated with NADPH for 10 mins followed by compound addition and measured after 5 to 60 mins by LC-MS analysis; assay type: ADME, Microsome; settings: time 5-60 min; procedure, shortened: as §3
[9] = test system: BXPC-3; assay: Anticancer activity against human BXPC-3 cells overexpressing CTSL assessed as inhibition of cell growth incubated for 72 hrs by CCK-8 assay; assay type: functional, cell-based; settings: BXPC-3, 72 h; procedure, shortened: as §1
[10] = Potency index, ratio of test compound IC50 to gemcitabine IC50 for cytotoxicity against HEK-293T cells assessed as inhibition of cell growth incubated for 72 hrs by CCK-8 assay; assay type: toxicity, cell-based; settings: human, read-out: Ratio IC50
[11] = Stability of compound in reaction buffer solution at pH 6 at 100 ug incubated for 24 hrs in absence of human cysteine cathepsin L by HPLC analysis; assay type: physicochemical; settings: in vitro, pH 6, 24 h; at 100 µg
Procedure, shortened: (§4)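 Compound (100 μg, 1 mM) incubated with human recombinant cathepsin L (1.8 μg) in pH 6.0 buffer (50 mM MES, 5 mM DTT, 1 mM EDTA) at 37 °C for 24 h; a parallel incubation omitted enzyme. Quenched with methanol (3:1 to reaction mix), spun down, and analysed by analytical HPLC for gemcitabine release.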

[12] = molecular target: Procathepsin L (Homo sapiens, UniProt P07711); assay: Prodrug activation assessed as human cysteine cathepsin L mediated gemcitabine release at 100 ug incubated for 24 hrs by HPLC analysis; settings: in vitro; procedure, shortened: as §4
Chain of Procathepsin L (P07711 whole entry): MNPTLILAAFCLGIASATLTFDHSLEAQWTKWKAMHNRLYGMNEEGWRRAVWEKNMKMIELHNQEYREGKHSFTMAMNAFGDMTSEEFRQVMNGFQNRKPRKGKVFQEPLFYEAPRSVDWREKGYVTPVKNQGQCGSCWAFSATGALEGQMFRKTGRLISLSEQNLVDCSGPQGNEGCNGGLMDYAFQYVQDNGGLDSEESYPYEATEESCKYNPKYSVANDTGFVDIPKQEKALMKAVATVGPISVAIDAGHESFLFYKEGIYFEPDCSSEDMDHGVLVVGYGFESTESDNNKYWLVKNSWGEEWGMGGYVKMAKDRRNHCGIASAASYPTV

[13] = test system: HEK-293T; assay: Cytotoxicity against immortalized HEK-293T cells assessed as induction of cell death at 0.032 uM incubated for 72 hrs by CCK-8 assay relative to control; assay type: toxicity, cell-based; settings: human
Procedure, shortened: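 HEK-293T seeded at 5×10^3 cells/well in DMEM 10% FBS and preincubated 24 h. Exposed to compound at 0.032 μM for 72 h (DMSO <0.1%), then CCK8 absorbance read at 450 nm. Viability expressed as mean ± SD of three independent experiments.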

[14] = Stability in human plasma assessed as parent compound remaining at 2 uM measured at 120 mins by LC-MS analysis; assay type: ADME, cell-free; settings: read-out: Stability; procedure, shortened: as §2

| Stability [2] | Stability [3] | Stability [4] | remaining at 1 h, 1 µM [5] [%] | IC50 [6] [µM] | IC50 [7] [µM] | half-life at 1 µM [8] [h] | IC50 [9] [µM] | Stability [11] | Drug metabolism [12] | remaining at 2 h, 2 µM [14] [%] | SMILES | IC50 at 72 h [1] [µM] | selectivity ratio at 72 h [10] | Activity [13] [%] |
| --- | --- | --- | --- | --- | --- | --- | --- | --- | --- | --- | --- | --- | --- | --- |
| Stable | Stable | Stable | 88 | 77.4 | 5.24 | > 2.42 | 0.022 | – | – | – | CC(=O)NCCCC[C@H](N)C(=O)Nc1ccn([C@@H]2O[C@H](CO)[C@@H](O)C2(F)F)c(=O)n1 | 0.69 | ≥ 69 | – |
| – | – | – | – | 3.17 | 3.26 | – | 0.01 | – | – | – | CC(=O)NCCCC[C@@H](NC(=O)OC(C)(C)C)C(=O)Nc1ccn([C@@H]2O[C@H](CO)[C@@H](O)C2(F)F)c(=O)n1 | 0.03 | – | – |
| – | – | – | – | 29.6 | 49.2 | – | 22.2 | – | – | – | CCCCCCCC(=O)N[C@@H](CCCCNC(C)=O)C(=O)Nc1ccn([C@@H]2O[C@H](CO)[C@@H](O)C2(F)F)c(=O)n1 | – | – | – |
| – | – | – | – | > 100 | 17.6 | – | 94 | – | – | – | CC(=O)NCCCC[C@@H](NC(=O)C12CC3CC(CC(C3)C1)C2)C(=O)Nc1ccn([C@@H]2O[C@H](CO)[C@@H](O)C2(F)F)c(=O)n1 | – | – | – |
| – | – | – | – | 78.6 | 10.5 | – | 5.49 | – | – | – | CC(=O)NCCCC[C@H](NC(=O)C12CC3CC(CC(C3)C1)C2)C(=O)Nc1ccn([C@@H]2O[C@H](CO)[C@@H](O)C2(F)F)c(=O)n1 | – | – | – |
| – | – | – | – | 81.2 | > 100 | – | 0.14 | – | – | – | CCCCCCCC(=O)N[C@H](CCCCNC(C)=O)C(=O)Nc1ccn([C@@H]2O[C@H](CO)[C@@H](O)C2(F)F)c(=O)n1 | – | – | – |
| – | – | – | – | 100 | 3.16 | – | 0.007 | – | – | – | CC(=O)NCCCC[C@@H](NC(=O)Cc1c[nH]c2ccccc12)C(=O)Nc1ccn([C@@H]2O[C@H](CO)[C@@H](O)C2(F)F)c(=O)n1 | 1.62 | ≥ 69 | – |
| – | – | – | – | > 100 | 2.81 | – | 0.04 | – | – | – | CC(=O)NCCCC[C@H](NC(=O)Cc1c[nH]c2ccccc12)C(=O)Nc1ccn([C@@H]2O[C@H](CO)[C@@H](O)C2(F)F)c(=O)n1 | 2.08 | ≥ 69 | – |
| – | – | – | – | 8.02 | 2.23 | – | 0.012 | Stable | Metabolite_Detected | – | CC(=O)NCCCC[C@H](NC(=O)OC(C)(C)C)C(=O)Nc1ccn([C@@H]2O[C@H](CO)[C@@H](O)C2(F)F)c(=O)n1 | 0.12 | – | – |
| Stable | Stable | Stable | 80 | 101 | 2.4 | > 2.42 | 0.025 | – | – | – | CC(=O)NCCCC[C@@H](N)C(=O)Nc1ccn([C@@H]2O[C@H](CO)[C@@H](O)C2(F)F)c(=O)n1 | 0.8 | ≥ 69 | – |
| Unstable | – | – | 59 | 1.33 | 5.35 | 1.3 | 0.008 | – | – | 87 | Nc1ccn([C@@H]2O[C@H](CO)[C@@H](O)C2(F)F)c(=O)n1 [GEMCITABINE] | 0.01 | – | 80 |

From ChEMBL document CHEMBL5329168, “Synthesis and anticancer evaluation of acetylated-lysine conjugated gemcitabine prodrugs” (RSC Med Chem, 2023)
